Active and inactive are the calls of the source. The calls are words filed in the database; no cut-off is given here.
Legend:
TRAMP-C1A = experiment: Growth inhibition of mouse C1A cells after 72 hrs by MTT assay; assay type: functional
Procedure, shortened: (§1)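 Seeded overnight at C1A 2500, C2H 1500 or LNCaP 10,000 cells/well, then exposed to a range of concentrations or ethanol vehicle for 72 h. MTT added for 4 h, cells solubilized in 20% SDS/0.02 N HCl, absorbance read at 570 nm. Concentration for 50% growth inhibition (GI50) calculated. Replicate wells ± SD; ≥3 independent experiments.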

LNCaP [1] = experiment: Inhibition of cyclin D1 expression in LNCaP cells at 50 nM after 72 hrs by Western blot analysis; assay type: functional, cell-based; conditions: Homo sapiens
Procedure, shortened: (§2)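 Sub-confluent LNCaP cells given 50 nM or ethanol vehicle for 72 h. Lysed in Triton X-100/SDS buffer with protease and phosphatase inhibitors, run on SDS-PAGE, blotted to PVDF, probed overnight at 4 °C, detected by HRP chemiluminescence. Bands quantified by densitometry, normalized to actin and expressed relative to control.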

LNCaP [2] = experiment: Decrease in Bcl2 expression in LNCaP cells at 50 nM after 72 hrs by Western blot analysis; assay type: functional, cell-based; conditions: Homo sapiens; procedure, shortened: as §2
LNCaP [3] = experiment: Cell cycle arrest in LNCaP cells by accumulation at G1/S phase at 50 nM after 72 hrs by PI staining; assay type: functional, cell-based; conditions: Homo sapiens
Procedure, shortened: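 Sub-confluent LNCaP cells given vehicle (ethanol) or 50 nM for 72 h. Cells fixed in ice-cold 70% ethanol at 4 °C for ≥30 min, then stained with PI (10 μg/mL) plus RNase A (100 μg/mL) for 30 min in the dark. Phase distribution read by flow cytometry. Mean of three independent experiments ± SEM.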

LNCaP [4] = experiment: Inhibition of CDK2 expression in LNCaP cells at 50 nM after 72 hrs by Western blot analysis; assay type: functional, cell-based; conditions: Homo sapiens; procedure, shortened: as §2
LNCaP [5] = experiment: Inhibition of DNA synthesis in human LNCaP cells at 50 nM after 72 hrs by BrdU incorporation assay; assay type: functional; parameters: scale not given: the % may be the effect or the level left
Procedure, shortened: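 LNCaP cells given 50 nM or vehicle for 72 h, pulsed 30 min with 100 μg/mL BrdU plus 1 μg/mL FdU. Cells fixed, DNA denatured with 2 N HCl, neutralized with borate pH 8.5, stained with anti-BrdU and Alexa 488 secondary plus PI, then read by flow cytometry. Normalized to control ± SEM; ANOVA.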

LNCaP [6] = experiment: Decrease in CDK4 expression in LNCaP cells at 50 nM after 72 hrs by Western blot analysis; assay type: functional, Homo sapiens; parameters: scale not given: the % may be the effect or the level left; procedure, shortened: as §2
LNCaP [7] = experiment: Increase in p27 expression in LNCaP cells at 50 nM after 72 hrs relative to control by Western blot analysis; assay type: functional, Homo sapiens; procedure, shortened: as §2
TRAMP-C2H [8] = experiment: Inhibition of DNA synthesis in mouse C2H cells at 50 nM after 72 hrs by BrdU incorporation assay; assay type: functional; parameters: scale not given: the % may be the effect or the level left
Procedure, shortened: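 Sub-confluent C2H cells given 50 nM or vehicle for 72 h, labelled with BrdU for 4 h, incorporation measured by colorimetric BrdU ELISA at 370 nm. Expressed as % of control ± SEM; ANOVA.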

[9] = biological target: Cyclin-dependent kinase 2 (Homo sapiens) (UniProt P24941); experiment: Inhibition of CDK2 kinase activity assessed as decrease in histone H1 phosphorylation in LNCaP cells at 50 nM after 72 hrs by Western blot analysis; assay type: functional, cell-based
Procedure, shortened: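 LNCaP cells given 50 nM or vehicle for 72 h, lysed in NP40 buffer. Lysate (100 μg) immunoprecipitated overnight at 4 °C with cdk2 antibody on protein A/G beads. Beads incubated 30 min at 30 °C with 2 μg histone H1, 20 μM ATP and 5 μCi [γ-32P]ATP. Reaction resolved by SDS-PAGE and phospho-H1 detected by autoradiography, with cdk2 immunoblot alongside.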

LNCaP [10] = experiment: Decrease in Cyclin E expression in LNCaP cells at 50 nM after 72 hrs by Western blot analysis; assay type: functional, cell-based; conditions: Homo sapiens; procedure, shortened: as §2
LNCaP [11] = experiment: Increase in CDK6 expression in LNCaP cells at 50 nM after 72 hrs by Western blot analysis; assay type: functional, cell-based; conditions: Homo sapiens; procedure, shortened: as §2
LNCaP [12] = experiment: Increase in p21 expression in LNCaP cells at 50 nM after 72 hrs relative to control by Western blot analysis; assay type: functional, Homo sapiens; procedure, shortened: as §2
LNCaP [13] = experiment: Increase in p53 expression in LNCaP cells at 50 nM after 72 hrs relative to control by Western blot analysis; assay type: functional, cell-based; conditions: Homo sapiens; procedure, shortened: as §2
LNCaP [14] = experiment: Induction of early apoptosis in LNCaP cells at 50 nM after 72 hrs relative to control by V-PE/7-AAD staining; assay type: functional, Homo sapiens
Procedure, shortened: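 Sub-confluent LNCaP cells given 50 nM or vehicle for 72 h, trypsinized, washed in cold PBS, stained with annexin V-PE and 7-AAD for 15 min in the dark, analysed by flow cytometry. Early apoptosis = annexin V-positive only. Reported as fold over control ± SEM; ANOVA.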

LNCaP [15] = experiment: Growth inhibition of human LNCaP cells after 72 hrs by MTT assay; assay type: functional; procedure, shortened: as §1
LNCaP [16] = experiment: Growth inhibition of human LNCaP cells at 100 nM after 72 hrs by MTT assay; assay type: functional; procedure, shortened: as §1
LNCaP [17] = experiment: Increase in bax expression in LNCaP cells at 50 nM after 72 hrs by Western blot analysis; assay type: functional, cell-based; conditions: Homo sapiens; procedure, shortened: as §2
TRAMP-C2H [18] = experiment: Growth inhibition of mouse C2H cells after 72 hrs by MTT assay; assay type: functional; procedure, shortened: as §1
LNCaP [19] = experiment: Cell cycle arrest in LNCaP cells by accumulation at G2/M phase at 50 nM after 72 hrs by PI staining; assay type: functional, cell-based; conditions: Homo sapiens
Procedure, shortened: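 Sub-confluent LNCaP (RPMI, 10% FBS, 37 °C, 5% CO2) exposed to 50 nM or ethanol vehicle (≤0.002%) for 72 h; harvested, fixed in ice-cold 70% ethanol ≥30 min at 4 °C; ~10^6 cells stained with PI (10 μg/mL) plus RNase A (100 μg/mL) 30 min in dark; FACS; % cells in G0/G1, S, G2/M, mean of three independent experiments ± SEM.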

LNCaP [20] = experiment: Induction of late apoptosis in LNCaP cells at 50 nM after 72 hrs relative to control by V-PE/7-AAD staining; assay type: functional, cell-based; conditions: Homo sapiens
Procedure, shortened: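 Sub-confluent LNCaP treated 72 h with 50 nM or ethanol vehicle; trypsinized, washed twice in ice-cold PBS, stained with annexin V-PE and 7-AAD 15 min in dark, analysed by FACS; late stage scored as annexin V plus 7-AAD positive; mean fold increase ± SEM normalized to control (=1.0), ANOVA.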

Compound	GI50 (TRAMP-C1A) [nM]	Activity (LNCaP [1])	Activity (LNCaP [2])	Activity (LNCaP [3])	Activity (LNCaP [4])	Activity (LNCaP [6]) [%]	Activity (LNCaP [7])	Activity [9]	Activity (LNCaP [10])	Activity (LNCaP [11])	Activity (LNCaP [12])	Activity (LNCaP [13])	Activity (LNCaP [14])	GI50 (LNCaP [15]) [nM]	inhibition at 0.1 µM (LNCaP [16]) [%]	Activity (LNCaP [17])	GI50 (TRAMP-C2H [18]) [nM]	further results
C[C@H]1[C@@H](CC(CNc2ccccc2)C[C@H]2O[C@@H]3O[C@@]4(C)CC[C@H]5[C@H](C)CC[C@@H]([C@H]2C)[C@@]35OO4)O[C@@H]2O[C@@]3(C)CC[C@H]4[C@H](C)CC[C@@H]1[C@@]24OO3 (stereo not given in full)	18	Active	Active	Active	Active	10	6.5	Active	Active	Active	9	inactive	4	17.9	97	Active	17	Activity (LNCaP [5]): >90%; Activity (TRAMP-C2H [8]): >90%
COc1cccc2c1C(=O)c1c(O)c3c(c(O)c1C2=O)C[C@@](O)(C(=O)CO)C[C@@H]3O[C@H]1C[C@H](N)[C@H](O)[C@H](C)O1 [DOXORUBICIN]	20.4	–	–	–	–	–	–	–	–	–	–	–	–	45.3	69	–	15.8	Activity (LNCaP [19]): Active; Activity (LNCaP [20]): Active
CCOP(=O)(OCC)OCC(C[C@H]1O[C@@H]2O[C@@]3(C)CC[C@H]4[C@H](C)CC[C@@H]([C@H]1C)[C@@]24OO3)C[C@H]1O[C@@H]2O[C@@]3(C)CC[C@H]4[C@H](C)CC[C@@H]([C@H]1C)[C@@]24OO3 (stereo not given in full)	42.2	Active	–	Active	Active	10	6.5	Active	Active	–	9	inactive	4	36.3	–	Active	39.4	–
C[C@H]1[C@@H](CC(COP(=O)(Oc2ccccc2)Oc2ccccc2)C[C@H]2O[C@@H]3O[C@@]4(C)CC[C@H]5[C@H](C)CC[C@@H]([C@H]2C)[C@@]35OO4)O[C@@H]2O[C@@]3(C)CC[C@H]4[C@H](C)CC[C@@H]1[C@@]24OO3 (stereo not given in full)	31.9	Active	Active	Active	Active	10	6.5	Active	Active	Active	9	inactive	4	34.4	–	Active	44.8	–
